Results on five molecules are retold here after ChEMBL document CHEMBL4715923, “Investigation on the Anticancer Activity of Symmetric and Unsymmetric Cyclic Sulfamides” (ACS Med Chem Lett, 2021).

Test [1] concerns RPMI-8226. Kind of test: Cytotoxicity against human RPMI-8226 cells assessed as reduction in cell growth incubated for 48 hrs by SRB assay. The test is classed as functional, cell-based. In outline:
(§1)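 Cells kept in RPMI 1640 with 5% FBS and 2 mM L-glutamine at 37 °C in 5% CO2, periodically tested for Mycoplasma. After plating, cells were held 1 day without drug, and time-zero plates were read. Compounds in DMSO were added at 10^-4 to 10^-8 M (five 10-fold steps), with DMSO-only controls, for 48 h. Cells were then TCA-fixed and stained with sulforhodamine B, and absorbance was read. GI50 was derived from time-zero, control and treated absorbances; LC50 is the mean of two independent experiments.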
On the technique in general: In SRB staining, fixed cells bind dye roughly in proportion to their protein.

Test [2] deals with Panel NCI-60 (60 carcinoma cell lines). Kind of test: Cytotoxicity against human Panel NCI-60 (60 carcinoma cell lines) assessed as reduction in cell growth incubated for 48 hrs by SRB assay. It counts as functional, cell-based. The essentials: as §1
Test [3] deals with A549. The experiment in a line: Inhibition of cell migration in human A549 cells incubated for 24 hrs by phase contrast microscopy based relative wound healing/cell migration assay to control. The test is classed as functional. Conditions: dose 0-50 µM. In outline:
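Scratches were made in A549 monolayers. Cells were then grown in medium containing compound (0–50 μM) or DMSO vehicle, and wound closure was imaged by phase-contrast microscopy.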

For test [4], the system named is SF-295. Kind of test: Cytotoxicity against human SF-295 cells assessed as reduction in cell growth incubated for 48 hrs by SRB assay. It counts as functional, cell-based. In outline:
as §1

Test [5] deals with A549. The experiment in a line: Induction of apoptosis in human A549 cells assessed as effect on caspase activation. It counts as functional, cell-based.
Test [6] deals with A549. The experiment in a line: Cytotoxicity against human A549 cells assessed as reduction in cell growth at 10 uM incubated for 36 hrs by MTT assay relative to control. The test is classed as functional. The essentials:
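A549 cells were treated with 10 μM compound or DMSO vehicle, and growth inhibition was followed over time, with a 36 h time point.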

The test system of test [7] is A549. The experiment in a line: Cytotoxicity against human A549 cells assessed as loss of cell morphological changes at 1 uM. The test is classed as functional, cell-based. The essentials: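 A549 cells grown overnight were exposed to 1 μM compound or DMSO vehicle, and changes in cell morphology were recorded.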
For test [8], the system named is MDA-MB-468. Kind of test: Cytotoxicity against human MDA-MB-468 cells assessed as reduction in cell growth incubated for 48 hrs by SRB assay. It counts as functional, cell-based. The essentials: as §1
For test [9], the system named is A549. Kind of test: Inhibition of colony formation in human A549 cells grown under anchorage-independent soft-agar condition incubated for 9 days and subsequent media replenishment for every 3 days by crystal violet staining based light microscopy assay. Conditions: dose 10-50 µM, time 9.0 day.
Test [10] relates to A549. The experiment in a line: Induction of cellular senescence in human A549 cells assessed as increase in SA-beta-Gal accumulation in cells at 10 to 50 uM incubated for overnight by microscopic analysis. Conditions: dose 10-50 µM. It counts as functional, cell-based.
The test system of test [11] is HCT-116. The experiment in a line: Cytotoxicity against human HCT-116 cells assessed as reduction in cell growth incubated for 48 hrs by SRB assay. The test is classed as functional, cell-based. The essentials:
as §1

Test [12] relates to OVCAR-4. Kind of test: Cytotoxicity against human OVCAR-4 cells assessed as reduction in cell growth incubated for 48 hrs by SRB assay. It counts as functional, cell-based. The essentials: as §1
For test [13], the system named is A549. The experiment in a line: Induction of cell cycle arrest in human A549 cells assessed as increase in subG1 phase accumulation incubated for 48 hrs by PI based flow cytometry. The test is classed as functional. The essentials:
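A549 cells were exposed for 48 h, stained with propidium iodide and analysed by flow cytometry for cell cycle distribution and the sub-G1 (dead cell) fraction.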
On the technique in general: Flow cytometry measures light scatter and fluorescence of single cells or particles in a stream.

Test [14] deals with PC-3. Kind of test: Cytotoxicity against human PC-3 cells assessed as reduction in cell growth incubated for 48 hrs by SRB assay. The test is classed as functional, cell-based. The essentials:
as §1

Test [15] concerns the target Coagulation factor X (Homo sapiens, UniProt P00742). Kind of test: Inhibition of human factor Xa using […] as substrate by chromogenic assay.

Activity calls are given as the source filed them. The rule behind the calls is not given here.

Coagulation factor X, sequence (P00742 41-179 limits assumed): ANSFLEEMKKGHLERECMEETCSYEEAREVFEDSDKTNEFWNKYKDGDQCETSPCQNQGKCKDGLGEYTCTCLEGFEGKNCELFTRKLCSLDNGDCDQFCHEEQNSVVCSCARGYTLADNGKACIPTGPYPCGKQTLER
Coagulation factor X, sequence (P00742 235-488 limits assumed): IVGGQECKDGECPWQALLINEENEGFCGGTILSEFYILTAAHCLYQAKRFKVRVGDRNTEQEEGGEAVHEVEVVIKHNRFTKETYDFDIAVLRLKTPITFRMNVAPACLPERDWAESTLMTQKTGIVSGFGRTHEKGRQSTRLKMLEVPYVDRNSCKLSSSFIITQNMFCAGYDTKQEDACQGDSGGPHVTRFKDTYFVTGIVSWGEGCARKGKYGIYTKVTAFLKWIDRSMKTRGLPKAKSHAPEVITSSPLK

Regarding `O=S1(=O)N(Cc2ccccc2)[C@@H](Cc2ccccc2)[C@@H]2O[C@@H]2[C@H](Cc2ccccc2)N1Cc1ccccc1`, the inhibition entry in test [1] and in test [2] was “Active” each time.

For the molecule `O=S1(=O)N(Cc2ccccc2)[C@@H](Cc2ccccc2)C=C[C@H](Cc2ccccc2)N1Cc1ccccc1`, in test [3], the “inhibition (INH)” value came out at 50%. The inhibition result in test [4], in test [8], in test [11], in [12] and in test [14] was “Active” in each case. Also, the result in test [5] was inactive. For the same molecule, in [6], the inhibition at 10 µM is 50%. In addition, the result in [7], in test [10] and in test [13] was Active. For the same molecule, in [9], the inhibition result is “Dose-dependent effect”.

On to `O=S1(=O)N(Cc2ccccc2)[C@@H](Cc2ccccc2)[C@H](O)[C@H](O)[C@H](Cc2ccccc2)N1Cc1ccccc1`, for which the inhibition entry in test [1] and in [2] was “Active” in each case.

The molecule `CC(=N)N1CCC(Oc2ccc3c(c2)C(=O)NS(=O)(=O)N3Cc2ccc3ccc(C(=N)N)cc3c2)CC1` came in with an IC50 in [15] of 0.4 nM.

Consider `O=S1(=O)N(Cc2ccccc2)[C@H](Cc2ccccc2)[C@H](O)[C@H](O)[C@@H](Cc2ccccc2)N1Cc1ccccc1`, for which the inhibition entry in [1] and in test [2] was “Active” in each case.

Usually inhibition stands for the change of the read-out against control, counted positive when it falls. One may read the IC50 as the concentration that gives 50% inhibition. Higher therefore signals lower potency.
